In ChEMBL document CHEMBL1158072, “Antioxidative phenolics from the fresh leaves of Ternstroemia japonica” (J Nat Prod, 2006) one finds IC50 data, which are given here for ten molecules.

By IC50 is commonly meant the concentration that inhibits the measured activity by half.

Assay [1] in a line: Antioxidant activity assessed as inhibition of hydroxyl radical generation by fluorescence spectroscopy. In kind it is functional. The method, boiled down:
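Test samples in 10% EtOH (final 0.4%) added to 1 mM H2O2 plus 0.2 mM FeSO4 and incubated 37 °C for 5 min. Esterase-treated 2 µM DCHF-DA (in EtOH) then added and fluorescence followed for 30 min at ex 460/em 530 nm. Trolox positive control. IC50 reported as mean ± standard error of triplicate experiments.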

Assay [2] can be described thus: Antioxidant activity assessed as peroxynitrite scavenging activity by fluorescence spectroscopy. In kind it is functional. The essentials: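 Authentic peroxynitrite oxidation of dihydrorhodamine 123 (final 5 µM) in N2-purged buffer of 90 mM NaCl, 50 mM Na3PO4, 5 mM KCl and 100 µM DTPA, pH 7.4. Fluorescence read 5 min after treatment with and without ONOO- at ex 480/em 530 nm. Signal taken as final minus background. DL-penicillamine positive control. IC50 reported as mean ± standard error, n = 3.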

The next assay concerns Kidney. Kind of assay: Antioxidant activity assessed as inhibition of total reactive oxygen species generation in Wistar rat kidney by 2',7'-dichlorofluorescein based fluorescence spectroscopy. In kind it is functional, tissue-based. The essentials: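 Rat kidney homogenate (postmicrosomal fraction) from freshly killed male Wistar rats, 150-200 g, mixed with samples in 10% EtOH (final 0.4%). DCHF-DA (12.5 mM, in EtOH, final 0.2%) added in 50 mM phosphate buffer pH 7.4 and incubated 37 °C for 30 min. DCF fluorescence read at ex 460/em 530 nm. Trolox positive control. IC50 reported as mean ± standard error, triplicate.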

Turning to `O=C(Cc1ccc(O)c(O)c1)O[C@H]1[C@H](OCCc2ccc(O)cc2)O[C@H](CO)[C@@H](O)[C@@H]1O` [TERNSTROSIDE E], the IC50 in assay [1] stood at 4.72 µM; in assay [2] it was 2.56 µM; with Kidney it was 55 µM.
The corresponding values for `O=C(Cc1ccc(O)cc1)O[C@H]1[C@H](OCCc2ccc(O)c(O)c2)O[C@H](CO)[C@@H](O)[C@@H]1O` [TERNSTROSIDE B] are 4.66 µM, 2.36 µM and 62.5 µM.
The corresponding values for `O=c1c(O)c(-c2ccc(O)c(O)c2)oc2cc(O)cc(O)c12` [QUERCETIN] are 2.39 µM, 1.38 µM and 29.1 µM.
The corresponding values for `O=C(Cc1ccc(O)c(O)c1)O[C@H]1[C@H](OCCc2ccc(O)c(O)c2)O[C@H](CO)[C@@H](O)[C@@H]1O` [TERNSTROSIDE A] are 3.41 µM, 1.69 µM and 39.3 µM.
With `O=C(Cc1ccc(O)c(O)c1)OC[C@H]1O[C@@H](OCCc2ccc(O)c(O)c2)[C@H](O)[C@@H](O)[C@@H]1O` [TERNSTROSIDE D], the IC50 in assay [1] stood at 6.5 µM; in assay [2], 3.85 µM; in the assay with Kidney, 66.9 µM.
The corresponding values for `O=C(Cc1ccc(O)c(O)c1)O[C@H]1[C@H](OCCc2cc(O)c(O)cc2O)O[C@H](CO)[C@@H](O)[C@@H]1O` are 4.21 µM, 1.54 µM and 45.4 µM.
With `O=c1c(O[C@@H]2O[C@H](CO)[C@@H](O)[C@H](O)[C@H]2O[C@@H]2OC[C@@H](O)[C@H](O)[C@H]2O)c(-c2ccc(O[C@@H]3O[C@H](CO)[C@@H](O)[C@H](O)[C@H]3O)cc2)oc2cc(O)cc(O)c12`, the IC50 in assay [1] came to 5.28 µM; in assay [2] it was 13.5 µM; in the assay on Kidney it was 82.2 µM.
The corresponding values for `O=C(Cc1ccc(O)c(O)c1)O[C@@H]1[C@@H](O)[C@H](OCCc2ccc(O)c(O)c2)O[C@H](CO)[C@H]1O` [TERNSTROSIDE C] are 3.26 µM, 1.14 µM and 33.3 µM.
Regarding `CC(C)(S)C(N)C(=O)O` (racemic) [DL-PENICILLAMINE], the IC50 in assay [2] stood at 1.05 µM.
`Cc1c(C)c2c(c(C)c1O)CCC(C)(C(=O)O)O2` (configuration not stated) [TROLOX]: the IC50 was 2.83 µM in assay [1] and 29.5 µM with Kidney.
